Results: ChEMBL document CHEMBL1152478, “Design, synthesis, and antifungal activity of triazole and benzotriazole derivatives” (2009)
Converted amounts (≈) assume the structure as drawn.

Experiments:
Assay type in all cases: functional
[1] = tested on: Trichophyton mentagrophytes; assay: Antifungal activity against Trichophyton mentagrophytes after 48 hrs by agar dilution method
Method in brief: (§1)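 Clinical isolates, purified and subcultured on SC, SCC and PDA media before testing. Compounds were dissolved as DMSO stocks and diluted into solid medium (PDA) for agar dilution. Inocula for molds and yeast came from 2- to 7-day mature colonies. The read-out was the minimum inhibitory concentration (MIC).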

[2] = tested on: Trichophyton rubrum; assay: Antifungal activity against Trichophyton rubrum after 48 hrs by agar dilution method; method in brief: as §1
[3] = tested on: Microsporum canis; assay: Antifungal activity against Microsporum canis after 48 hrs by agar dilution method; method in brief: as §1
[4] = tested on: Epidermophyton floccosum; assay: Antifungal activity against Epidermophyton floccosum after 48 hrs by agar dilution method; method in brief: as §1
[5] = tested on: Candida albicans; assay: Antifungal activity against Candida albicans after 48 hrs by agar dilution method; method in brief: as §1

Row | Compound | MIC [1] [µg/mL] | MIC [2] [µg/mL] | MIC [3] [µg/mL] | MIC [4] [µg/mL] | MIC [5] [µg/mL]
1 | CCCCCCCCn1nnc2ccccc21 | 64 (≈ 277 µM) | 64 (≈ 277 µM) | 64 (≈ 277 µM) | 32 (≈ 138 µM) | –
2 | COc1ccc(C(c2ccccc2)(c2ccc(OC)cc2)n2nnc3ccccc32)cc1 | 64 (≈ 152 µM) | 32 (≈ 75.9 µM) | – | – | –
3 | CCCCCn1nnc2ccccc21 | 32 (≈ 169 µM) | 32 (≈ 169 µM) | 16 (≈ 84.5 µM) | 16 (≈ 84.5 µM) | 32 (≈ 169 µM)
4 | CCCCCCCCn1cncn1 | 16 (≈ 88.3 µM) | 16 (≈ 88.3 µM) | 16 (≈ 88.3 µM) | 8 (≈ 44.1 µM) | 16 (≈ 88.3 µM)
5 | c1ccc(C(c2ccccc2)(c2ccccc2)n2nnc3ccccc32)cc1 | – | 64 (≈ 177 µM) | – | 64 (≈ 177 µM) | 64 (≈ 177 µM)
6 | COc1ccc(C(c2ccccc2)(c2ccccc2)n2nnc3ccccc32)cc1 | 64 (≈ 163 µM) | 64 (≈ 163 µM) | – | 64 (≈ 163 µM) | –
7 | CCCCCn1cncn1 | 64 (≈ 460 µM) | 64 (≈ 460 µM) | 64 (≈ 460 µM) | 64 (≈ 460 µM) | –
8 | Clc1ccccc1C(c1ccccc1)(c1ccccc1)n1ccnc1 [CLOTRIMAZOLE] | 0.05 (≈ 0.145 µM) | 0.5 (≈ 1.45 µM) | 0.065 (≈ 0.188 µM) | 4 (≈ 11.6 µM) | 4 (≈ 11.6 µM)
9 | c1ccc(C(c2ccccc2)(c2ccccc2)n2cncn2)cc1 | 32 (≈ 103 µM) | 64 (≈ 206 µM) | 64 (≈ 206 µM) | 1 (≈ 3.21 µM) | –
10 | COc1ccc(C(c2ccccc2)(c2ccccc2)n2cncn2)cc1 | 16 (≈ 46.9 µM) | 32 (≈ 93.7 µM) | 32 (≈ 93.7 µM) | 8 (≈ 23.4 µM) | –
11 | OC(Cn1cncn1)(Cn1cncn1)c1ccc(F)cc1F [FLUCONAZOLE] | 1 (≈ 3.27 µM) | 32 (≈ 104 µM) | 16 (≈ 52.2 µM) | 0.25 (≈ 0.816 µM) | 32 (≈ 104 µM)
